≈ marks a conversion by molar mass, not a printed value.
What was measured:
[1] = Antioxidant activity assessed as DPPH radical scavenging activity at 100 uM after 60 mins relative to control; format: functional
Method in brief: (§1)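 Compound in DMSO added to DPPH in absolute ethanol, 0.1 mM final; absorbance at 517 nm after 20 and 60 min at room temperature. At least triplicate.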

[2] = test system: Glycine max; test: Inhibition of soybean LOX assessed as reduction in conversion of sodium linoleate to 13-hydroperoxylinoleic acid at 1 x 10^-4 M relative to control
Method in brief: (§2)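 Soybean lipoxygenase incubated at room temperature with sodium linoleate (0.1 mM) and test compound (DMSO stocks); formation of 13-hydroperoxylinoleic acid read at 234 nm. Single-point screening at 1 × 10^-4 M; IC50 from several concentrations. At least triplicate.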

[3] = Inhibition of soybean LOX assessed as reduction in conversion of sodium linoleate to 13-hydroperoxylinoleic acid; set-up: species or system Glycine max; method in brief: as §2
[4] = Antioxidant activity assessed as DPPH radical scavenging activity at 100 uM after 20 mins relative to control; format: functional; method in brief: as §1
[5] = Growth inhibition of human MCF7 cells after 72 hrs by MTT assay; format: functional, cell-based; details: MCF7, 72 h
Method in brief: (§3)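 Modified NCI DTP protocol: cells in DMEM with 10% FBS, 2 mM glutamine, antibiotics, 37 °C, 5% CO2; seeded 1 × 10^4 to 3 × 10^4 cells/ml on day 0, exposed to five 10-fold dilutions (10^-8 to 10^-4 M) for 72 h; solvent control. MTT read-out; quadruplicate points in three experiments; IC50 by linear regression of growth percentages bracketing 50%.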

[6] = Growth inhibition of mouse L1210 cells after 72 hrs by MTT assay; format: functional, cell-based; details: L1210, 72 h
[7] = Growth inhibition of human Molt4/C8 cells after 72 hrs by MTT assay; format: functional, cell-based; details: MOLT-4, 72 h
[8] = Growth inhibition of human SW620 cells after 72 hrs by MTT assay; format: functional, cell-based; details: SW-620, 72 h; method in brief: as §3
[9] = Growth inhibition of human NCI-H460 cells after 72 hrs by MTT assay; format: functional, cell-based; details: NCI-H460, 72 h; method in brief: as §3
[10] = Growth inhibition of human CEM cells after 72 hrs by MTT assay; format: functional, cell-based; details: CCRF-CEM
[11] = Antioxidant activity assessed as inhibition of AAPH-induced linoleic acid lipid peroxidation at 1 x 10^-4 M by UV-absorbance method relative to control; format: functional
Method in brief: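 Linoleic acid peroxidation: 16 mM sodium linoleate dispersion in 0.05 M phosphate buffer pH 7.4 at 37 °C under air, initiated by AAPH (40 mM solution); compound at 1 × 10^-4 M; oxidation followed at 234 nm. At least triplicate.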

[12] = Growth inhibition of human MIAPaCa2 cells after 72 hrs by MTT assay; format: functional, cell-based; details: MIA PaCa-2, 72 h
[13] = Growth inhibition of human HeLa cells after 72 hrs by MTT assay; format: functional, cell-based
[14] = test system: Escherichia coli; test: Antibacterial activity against Escherichia coli ATCC 10535 after 18 hrs by serial microdilution broth assay; format: functional; details: ATCC 10535, 18 h
Method in brief: (§4)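 Broth microdilution MIC per EUCAST for aerobic bacteria in Mueller-Hinton broth, serial dilution 1000 to 0.78125 µg/ml from 10 mg/ml DMSO stocks. Inoculum from trypticase soy broth cultures (18 h, 37 °C), set to 0.5 McFarland in PBS pH 7.4, diluted 1:10. 18 h aerobic incubation at 35 °C in dark, then TTC 0.5 mg/ml for 3 h, HCl-isopropanol, A490. MIC = lowest concentration giving 50% inhibition versus untreated; duplicates.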

[15] = test system: Staphylococcus aureus; test: Antibacterial activity against methicillin resistant Staphylococcus aureus MFBF 10679 after 18 hrs by serial microdilution broth assay; format: functional; details: MFBF 10679, 18 h
Method in brief: (§5)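 EUCAST-based broth microdilution in Mueller-Hinton broth. Glycerol stock cultures grown in trypticase soy broth 18 h at 37 °C; inoculum in PBS pH 7.4 at 0.5 McFarland, diluted 1:10 in broth. Compounds from DMSO stocks, 1000 to 0.78125 µg/ml; 18 h aerobic, 35 °C, dark. TTC 0.5 mg/ml added, 3 h, then HCl/isopropanol, A490. MIC = lowest concentration giving 50% inhibition vs untreated; duplicates, averaged.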

[16] = test system: Pseudomonas aeruginosa; test: Antibacterial activity against Pseudomonas aeruginosa ATCC 27853 after 18 hrs by serial microdilution broth assay; format: functional; details: ATCC 27853, 18 h; method in brief: as §4
[17] = test system: Enterococcus faecalis; test: Antibacterial activity against vancomycin susceptible Enterococcus faecalis ATCC 29212 after 18 hrs by serial microdilution broth assay; format: functional; details: ATCC 29212, 18 h; method in brief: as §4
[18] = test system: Staphylococcus aureus; test: Antibacterial activity against methicillin sensitive Staphylococcus aureus ATCC 25213 after 18 hrs by serial microdilution broth assay; format: functional; details: ATCC 25213, 18 h; method in brief: as §4
[19] = test system: Pseudomonas aeruginosa; test: Antibacterial activity against multi-drug resistant Pseudomonas aeruginosa MFBF after 18 hrs by serial microdilution broth assay; format: functional; method in brief: as §5
[20] = test system: Staphylococcus aureus; test: Antibacterial activity against methicillin resistant Staphylococcus aureus MFBF 10682 after 18 hrs by serial microdilution broth assay; format: functional; details: MFBF 10682, 18 h; method in brief: as §5
[21] = test system: Staphylococcus aureus; test: Antibacterial activity against Staphylococcus aureus ATCC 6538 after 18 hrs by serial microdilution broth assay; format: functional; details: ATCC 6538, 18 h; method in brief: as §4
[22] = test system: Pseudomonas aeruginosa; test: Antibacterial activity against Pseudomonas aeruginosa ATCC 9027 after 18 hrs by serial microdilution broth assay; format: functional; details: ATCC 9027, 18 h; method in brief: as §5
[23] = test system: Bacillus cereus; test: Antibacterial activity against Bacillus cereus ATCC 11778 after 18 hrs by serial microdilution broth assay; format: functional; details: ATCC 11778, 18 h; method in brief: as §4
[24] = test system: Bacillus pumilus; test: Antibacterial activity against Bacillus pumilus NCTC 8241 after 18 hrs by serial microdilution broth assay; format: functional; details: NCTC 8241, 18 h; method in brief: as §4
[25] = test system: Bacillus spizizenii; test: Antibacterial activity against Bacillus subtilis ATCC 6633 after 18 hrs by serial microdilution broth assay; format: functional; details: ATCC 6633, 18 h; method in brief: as §4
[26] = test system: Enterococcus faecalis; test: Antibacterial activity against vancomycin resistant Enterococcus faecalis MFBF 11419 after 18 hrs by serial microdilution broth assay; format: functional; details: MFBF 11419, 18 h; method in brief: as §5
[27] = test system: Staphylococcus aureus; test: Antibacterial activity against methicillin sensitive Staphylococcus aureus ATCC 25923 after 18 hrs by serial microdilution broth assay; format: functional; details: ATCC 25923, 18 h; method in brief: as §5
[28] = test system: Candida albicans; test: Antifungal activity against Candida albicans ATCC 90028 after 18 hrs by serial microdilution broth assay; format: functional; details: ATCC 90028, 18 h
Method in brief: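 Yeast microdilution in RPMI 1640 with glutamine plus 2% glucose, 1000 to 0.78125 µg/ml from 10 mg/ml DMSO stocks. Growth read with XTT (10 mg/ml) mixed 7:1 with menadione (1 mg/ml in acetone), absorbance at 540 nm. MIC taken as lowest concentration giving 50% growth inhibition versus untreated cells; tests in duplicate.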

Structure (SMILES)	Activity [1]	inhibition [2]	Activity [4]	IC50 [5]	IC50 [6]	IC50 [7]	IC50 [8]	IC50 [9]	IC50 [10]	inhibition [11]	IC50 [12]	IC50 [13]	also measured
CC(Cc1ccc(O)c(O)c1)C(C)Cc1ccc(O)c(O)c1 (configuration not stated) [NORDIHYDROGUAIARETIC ACID]	97%	83%	83%										IC50 [3]: 4.5 µM
COc1cc(NC(C)CCCNC(=O)Nc2cccc(Cl)c2)c2ncccc2c1 (configuration not stated)	35.7%	11.8%		11000 nM	17 µM	21 µM	26 µM	37 µM	22 µM	84.1%	21 µM	17 µM	
CN(C)[C@@H]1C(O)=C(C(N)=O)C(=O)[C@@]2(O)C(O)=C3C(=O)c4c(O)cccc4[C@@](C)(O)[C@H]3C[C@@H]12 [TETRACYCLINE]													MIC50 [14]: 2.5 µg/mL (≈ 5.63 µM); MIC50 [15]: 0.312 µg/mL (≈ 0.702 µM); MIC50 [16]: 3 µg/mL (≈ 6.75 µM); MIC50 [17]: 0.312 µg/mL (≈ 0.702 µM); MIC50 [18]: 0.156 µg/mL (≈ 0.351 µM); MIC50 [19]: > 128 µg/mL; MIC50 [20]: 0.312 µg/mL (≈ 0.702 µM); MIC50 [21]: 0.15 µg/mL (≈ 0.338 µM); MIC50 [22]: 3 µg/mL (≈ 6.75 µM); MIC50 [23]: 0.312 µg/mL (≈ 0.702 µM); MIC50 [24]: 0.156 µg/mL (≈ 0.351 µM); MIC50 [25]: 0.312 µg/mL (≈ 0.702 µM); MIC50 [26]: > 128 µg/mL; MIC50 [27]: 0.312 µg/mL (≈ 0.702 µM)
COc1cc(NC(C)CCCNC(=O)NNC(=O)Nc2cc(C(F)(F)F)cc(C(F)(F)F)c2)c2ncccc2c1 (configuration not stated)	88%	33.9%	86.8%	2400 nM	18 µM	22 µM	16 µM	18 µM	13 µM	39.9%	20 µM	17 µM	
C[C@@H](c1ncncc1F)[C@](O)(Cn1cncn1)c1ccc(F)cc1F [VORICONAZOLE]													MIC50 [28]: 0.5 µg/mL (≈ 1.43 µM)
COc1cc(NC(C)CCCNC(=O)NNC(=O)Nc2cccc(Cl)c2)c2ncccc2c1 (configuration not stated)	95.1%	48.4%	97.9%	220 nM	27 µM	93 µM	25 µM	32 µM	81 µM	70.8%	74 µM	44 µM	
Cc1c(C)c2c(c(C)c1O)CCC(C)(C(=O)O)O2 (configuration not stated)										76%			
COc1cc(NC(C)CCCNC(=O)Nc2ccc(O)cc2)c2ncccc2c1 (configuration not stated)	94.5%	49.9%	95.5%	5200 nM	21 µM	21 µM	30 µM	34 µM	23 µM	54%	57 µM	70 µM	
COc1cc(NC(C)CCCNC(=O)NNC(=O)Nc2cccc(O)c2)c2ncccc2c1 (configuration not stated)	100%	41.6%	96.5%	1100 nM	160 µM	85 µM	17 µM	> 100 µM	143 µM	52.2%	129 µM	180 µM	
COc1cc(NC(C)CCCNC(=O)Nc2ccc(Cl)cc2)c2ncccc2c1 (configuration not stated)	37%	21.6%	24%	12000 nM	19 µM	24 µM	28 µM	34 µM	24 µM	81.9%	22 µM	18 µM	
COc1cc(NC(C)CCCNC(=O)NNC(=O)Nc2ccc(O)cc2)c2ncccc2c1 (configuration not stated)	100%	33.4%	99.3%	2600 nM	95 µM	104 µM	> 100 µM	> 100 µM	111 µM	61.9%	142 µM	85 µM	
COc1cc(NC(C)CCCNC(=O)Nc2cccc(C(F)(F)F)c2)c2ncccc2c1 (configuration not stated)	47.7%	48.3%	31.3%	3300 nM	9.2 µM	20 µM	22 µM	21 µM	19 µM	71.8%	17 µM	14 µM	
COc1cc(NC(C)CCCNC(=O)Nc2ccc(F)cc2)c2ncccc2c1 (configuration not stated)	24.7%	39.8%		26000 nM	18 µM	24 µM	25 µM	26 µM	26 µM	64.4%	21 µM	20 µM	
COc1cc(NC(C)CCCNC(=O)NNC(=O)Nc2ccc(Br)cc2)c2ncccc2c1 (configuration not stated)	99%	28%	96.9%	100 nM	51 µM	209 µM	17 µM	27 µM	110 µM		231 µM	101 µM	
COc1cc(NC(C)CCCNC(=O)Nc2cccc(F)c2)c2ncccc2c1 (configuration not stated)	26%	44.6%		18000 nM	19 µM	23 µM	27 µM	24 µM	21 µM	74.3%	22 µM	18 µM	
COc1cc(NC(C)CCCNC(=O)NNC(=O)Nc2cccc(C(F)(F)F)c2)c2ncccc2c1 (configuration not stated)	91.2%	51.4%	98.3%	190 nM	4 µM	36 µM	21 µM	20 µM	6.9 µM	52.6%	5.6 µM	4.9 µM	
COc1cc(NC(C)CCCNC(=O)NNC(=O)Nc2ccc(Cl)cc2)c2ncccc2c1 (configuration not stated)	100%	39%	97.6%	180 nM	58 µM	186 µM	48 µM	63 µM	108 µM	42.1%	≥ 250 µM	120 µM	
COc1cc(NC(C)CCCN)c2ncccc2c1 (configuration not stated) [PRIMAQUINE]													MIC50 [14]: 65 µg/mL (≈ 251 µM); MIC50 [15]: 70 µg/mL (≈ 270 µM); MIC50 [16]: 65 µg/mL (≈ 251 µM); MIC50 [17]: > 100 µg/mL; MIC50 [18]: 70 µg/mL (≈ 270 µM); MIC50 [19]: 70 µg/mL (≈ 270 µM); MIC50 [20]: 60 µg/mL (≈ 231 µM); MIC50 [21]: 70 µg/mL (≈ 270 µM); MIC50 [22]: 70 µg/mL (≈ 270 µM); MIC50 [23]: 70 µg/mL (≈ 270 µM); MIC50 [24]: 70 µg/mL (≈ 270 µM); MIC50 [25]: 80 µg/mL (≈ 308 µM); MIC50 [26]: > 100 µg/mL; MIC50 [28]: 350 µg/mL (≈ 1350 µM); MIC50 [27]: 70 µg/mL (≈ 270 µM)
